Screening results (PubChem)
The list is not random: actives were taken first. Their share in the collection is about 1.9%.
Calb FLC: C. albicans growth inhibition with fluconazole, primary screen, CaCi-2 strain, Alamar Blue fluorescence; growth inhibition, % (test concentration not listed); 300,000 compounds, 0.57% hits; C. albicans CaCi-2 (fluconazole-resistant clinical isolate) + fluconazole, 48 h;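 active = growth inhibition above about 58% in most replicates, limit read from the data, passing the limit was not always enough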;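 note: all wells also contain fluconazole at 8 µg/ml as a sub-toxic cotreatment; 0% = median of DMSO wells and 100% = median of geldanamycin control wells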
Neddylation inh: inhibitors of cullin neddylation, primary screen, biochemical, TR-FRET, uHTS, NAE and Ubc12; NEDD8-conjugating enzyme Ubc12 (Homo sapiens) + NEDD8-activating enzyme E1 regulatory …; 360,000 compounds, 0.58% hits; AID 651699, 2012; inhibition, % at 25 µM; in the data active = inhibition above about 36%
Target sequence (P61081 whole entry, looked up): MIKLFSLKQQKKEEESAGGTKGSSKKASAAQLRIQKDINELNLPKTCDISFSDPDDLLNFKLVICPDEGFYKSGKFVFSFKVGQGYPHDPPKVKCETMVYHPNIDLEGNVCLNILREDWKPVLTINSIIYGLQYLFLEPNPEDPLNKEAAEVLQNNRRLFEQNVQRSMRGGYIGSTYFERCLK
Target sequence (Q13564 whole entry, looked up): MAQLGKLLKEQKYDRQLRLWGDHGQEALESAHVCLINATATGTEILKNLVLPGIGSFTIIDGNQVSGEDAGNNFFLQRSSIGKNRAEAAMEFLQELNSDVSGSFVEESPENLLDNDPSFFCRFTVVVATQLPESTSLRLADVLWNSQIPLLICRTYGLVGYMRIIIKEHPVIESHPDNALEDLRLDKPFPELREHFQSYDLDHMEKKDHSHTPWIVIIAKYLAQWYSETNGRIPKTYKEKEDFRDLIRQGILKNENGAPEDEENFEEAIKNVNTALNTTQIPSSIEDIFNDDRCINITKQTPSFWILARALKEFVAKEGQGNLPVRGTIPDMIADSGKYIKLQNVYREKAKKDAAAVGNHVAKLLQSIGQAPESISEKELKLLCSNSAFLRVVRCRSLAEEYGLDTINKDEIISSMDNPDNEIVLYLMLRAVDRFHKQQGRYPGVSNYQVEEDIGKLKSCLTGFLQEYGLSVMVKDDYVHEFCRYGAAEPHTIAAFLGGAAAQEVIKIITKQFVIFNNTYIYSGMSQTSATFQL
procasp7 counter: procaspase-7 activators, primary screen, counter-screen for procaspase-3 activator project, biochemical, absorbance, HTS, human | Caspase-7 (Homo sapiens), P55210 | recombinant procaspase-7, Ac-DEVD-pNA absorbance 405 nm; D23A/D198A/D206A triple mutant, cannot self-cleave; scale: DMSO 0, 5 µM enzyme 100 | activation, % at 8.5 µM | 330,000 compounds, 0.093% hits;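 active = percent activation above the screen-wide mean plus 3 SD, cut at about 25% in these data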
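buffer or medium = Zinc-free HEPES/NaCl buffer, pH 7.4 | material = Procaspase-7 triple mutant (PC-7 D3A) | input = 2 µM procaspase-7 mutant as dispensed | signal = Epi-absorbance of released pNA at 405 nm, two timepoints | timing = 1 h preincubation, 2 h reaction | replicates = singlicate compound testing | evaluation = % activation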
GAA850 FXN act: FXN promoter activators, primary screen, cell-based, luciferase luminescence, HEK293 lucGAA850; HEK293 lucGAA850 FXN promoter luciferase reporter, 24 h; percent of 10 µM SAHA response; activation, % at 6 µM; 360,000 compounds, 0.56% hits;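 active = activation above the average of all compounds screened plus 3 SD, cutoff fixed separately per campaign, cut at about 7.5% in these data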;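 note: 0% = DMSO wells and 100% = 10 µM SAHA wells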
HIF activator: HIF pathway transcriptional activators, primary screen, cell-based, U2OS HRE-luciferase, luminescence; activation, % at 7.5 µM (by protocol); AID 1910, 2009; 300,000 compounds, 0.32% hits; U2OS HRE-luciferase reporter; normalized: DMSO 0%, desferrioxamine 100%;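 active = mean activation of at least 10% of the iron chelator positive control signal, with at least half of replicates also reaching 10%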
proCasp3 act: activators of human procaspase-3 D3A mutant, primary screen, biochemical, absorbance, PC-3 D3A mutant, single concentration | activation, % at 8.5 µM | 330,000 compounds, 0.11% hits | recombinant procaspase-3 D3A, Ac-DEVD-pNA absorbance 405 nm | Caspase-3 (Homo sapiens), P42574;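 active = activation above the mean of all tested compounds plus 3 SD, cut at about 21% in these data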;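 note: 0% = DMSO alone and 100% = DMSO wells spiked with extra 5 µM PC-3 D3A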
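Assay system: Autoprocessing-dead procaspase-3 D3A mutant enzyme; also added: Ac-DEVD-pNA; doses: one concentration, 8.5 µM nominal, 0.8% DMSO; times: 1 h compound preincubation, 2 h substrate hydrolysis at 25 °C; technique: 405 nm absorbance of p-nitroaniline, reads at 0 and 120 min; measure: % activation between DMSO and enzyme-spiked controls; repeats: single replicate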
Neddyl conf: blockade of NEDD8 conjugation to cullin – biochemical, TR-FRET, single concentration, confirmation; shares compounds with Neddylation inh; TR-FRET cullin neddylation biochemical assay; calls only at 25 µM; 1,800 compounds, 13% hits; AID 652217, 2013; in the data active = inhibition above about 40%;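 note: neddylation substrate is the cullin 1 ring ligase complex with SKP2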
Numbers without * were called inactive.

For Cc1c(C#N)c(NC(=O)CCl)n(Cc2ccc(F)cc2)c1C the results were Calb FLC -16.5, Neddylation inh 1.9, procasp7 counter -4.8, GAA850 FXN act -6.5, HIF activator -1.7 and proCasp3 act 2.4.
CCCc1c(C(=O)N/N=C/c2ccc(OCc3ccccc3)c(OC)c2)nnn1-c1nonc1N was read as Calb FLC -10.9, Neddylation inh 35.7, procasp7 counter 4.5, GAA850 FXN act -1.7, HIF activator 1.6 and proCasp3 act 2.1.
Screening COc1ccccc1-c1nc2cc(Cl)ccc2c(=O)n1O returned Calb FLC 8.6, Neddylation inh 15.6, procasp7 counter -5.8, GAA850 FXN act -0.9, HIF activator -0.7 and proCasp3 act 3.2.
`CCOC(=O)c1sc(-c2cccs2)nc1C` gave Calb FLC -0.5, Neddylation inh 46.5*, procasp7 counter 6.8, GAA850 FXN act 4.0, HIF activator 2.9, proCasp3 act 7.5 and Neddyl conf inactive.
`Cc1cc(Nc2ccccc2)nc(NCc2ccccc2)n1` gave Calb FLC 97.1*, Neddylation inh 19.2, procasp7 counter -3.9, GAA850 FXN act 0.6, HIF activator 0.9 and proCasp3 act 4.5.
Screening CC(C)[N+]1=C2C=CC=CC=C2SC12C([N+](=O)[O-])=CC(=[N+]([O-])[O-])C=C2[N+](=O)[O-] (stereo not drawn) returned Calb FLC 8.1, Neddylation inh 43.6*, procasp7 counter -11.6, GAA850 FXN act 3.7, HIF activator 0.1, proCasp3 act -1.9 and Neddyl conf inactive.
For Cc1ccc(-c2nc(-c3cccnc3)no2)c(C)c1 the results were Calb FLC 95.3*, Neddylation inh -1.4, procasp7 counter 7.5, GAA850 FXN act 4.2, HIF activator 3.0 and proCasp3 act 5.1.
COc1ccc(/C=C/C(=O)OCCNC(=O)c2ccncc2)cc1OC was read as Calb FLC 8.5, Neddylation inh 20.2, procasp7 counter 1.5, GAA850 FXN act 0.8, HIF activator -0.5 and proCasp3 act 5.5.
For CN1CCN(c2cc3c(c4c2[nH]c2ccccc24)C(=O)CC(C)(C)C3)CC1 the results were Calb FLC 101.0*, procasp7 counter 9.1, GAA850 FXN act 1.3, HIF activator 0.0 and proCasp3 act 2.3.
COCCSc1nc(N)c2c3c(sc2n1)CN(C)CC3 was read as Calb FLC 4.2, Neddylation inh 42.9*, procasp7 counter 0.0, GAA850 FXN act 0.4, HIF activator 0.6, proCasp3 act 7.6 and Neddyl conf inactive.
Cc1ccccc1Nc1nc(Cl)nc(NC(C)(C)C)n1 was read as Neddylation inh 3.5 and GAA850 FXN act -0.9.
`O=C(COC(=O)Cc1ccsc1)Nc1ccc(F)cc1Cl` gave Neddylation inh 16.4, procasp7 counter 2.8, GAA850 FXN act 0.1 and proCasp3 act -2.5.
Screening CC(=O)Nc1ccc(CN(C)c2c(C)nc3ccc(C(=O)N4CCN(c5ccccc5)CC4)cn23)cc1 returned Neddylation inh 4.9 and GAA850 FXN act -0.5.
For CCCCN1CC[C@H]2C=CC[C@@H](C(=O)Nc3ccc(Cl)c(C(F)(F)F)c3)[C@H]2C1=O the results were Calb FLC 109.4*, Neddylation inh -6.1, procasp7 counter -6.2, GAA850 FXN act -1.1, HIF activator -0.9 and proCasp3 act 6.6.
